High-throughput results as filed in PubChem.
Rows were chosen to be rich in hits. Some 3.5% of all compounds tested hit in one or more screens of this group.
MrgX1 agonist: human MrgX1 receptor agonism, primary screen; B-score at 10 µM; 310,000 compounds, 0.44% hits; MrgX1-HEK293 cells, Fluo-4 calcium fluorescence, agonist mode; stronger effect = higher value; AID 588627;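 active = calcium response B-score plate-corrected fluorescence ratio at least 3 library SD, with starting fluorescence B-score inside 5 SD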
Target sequence (Q96LB2 whole entry, looked up): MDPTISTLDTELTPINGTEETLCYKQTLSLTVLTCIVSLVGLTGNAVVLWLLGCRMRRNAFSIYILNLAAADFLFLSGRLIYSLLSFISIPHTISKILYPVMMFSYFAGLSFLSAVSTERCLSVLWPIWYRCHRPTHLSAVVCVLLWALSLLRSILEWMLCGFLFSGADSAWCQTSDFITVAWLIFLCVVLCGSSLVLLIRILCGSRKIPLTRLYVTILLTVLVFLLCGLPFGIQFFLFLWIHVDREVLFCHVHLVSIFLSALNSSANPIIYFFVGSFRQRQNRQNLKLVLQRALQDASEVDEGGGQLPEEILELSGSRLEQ
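Material – MrgX1-expressing HEK293 cells · Input – 15,000 cells seeded per well · Dosing – compound as first of three additions · Times – overnight seeding, then 1 h dark dye loading · Measured by – kinetic Fluo-4 NW fluorescence of intracellular calcium · Read-out – B-scored fluorescence response ratio · Benchmarks – positive and negative control wells on each plate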
RGS4 act: potentiators or activators of RGS4; 310,000 compounds, 0.92% hits; B-score at 10 µM; HEK293 M3R/inducible RGS4, carbachol calcium flux Fluo4; stronger effect = lower value;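 active = B-score of the integrated calcium signal more than 4 SD below the library mean, with starting fluorescence not abnormally high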;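 also: negative B-score means reduced calcium response which marks RGS4 activation or potentiation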
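Reagent: ECmax carbachol challenge; Test system: M3R-expressing HEK293 line, RGS4 induced by doxycycline; Schedule: overnight RGS4 induction, 30 min dye load 37 °C, 20 min compound RT; Detection: calcium dye Fluo4 fluorescence; Read-out: Agonist-evoked peak-minus-minimum fluorescence over baseline, integrated ratio, B score.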
MrgX1 antag: human MrgX1 receptor antagonism, primary screen. MRGX1-HEK293 calcium flux, Fluo-4, BAM8-22 antagonism; stronger effect = lower value. B-score at 10 µM. 310,000 compounds, 1.3% hits. AID 588676;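 active = calcium-response B-score plate-corrected more than 3 library SD below zero, starting fluorescence within 5 deviations, no agonist response on first addition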;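 also: peak minus trough fluorescence over baseline after final BAM8-22 challenge near maximal dose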
RGS4 block: human RGS4 inhibition; P49798; HEK293 M3R/RGS4 inducible, Fluo-4 calcium flux; stronger effect = higher value; triggered by carbachol at its EC20; B-score at 10 µM; 310,000 compounds, 0.45% hits;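 active = B-score, a plate-corrected calcium signal, over three deviations above library mean, with baseline fluorescence within five deviations of library mean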;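 also: RGS4 expression induced by doxycycline in cells with stable M3 receptor; B-score is computed from the integrated fluorescence ratio over baseline after carbachol; higher B-score means a larger calcium signal and so more RGS4 inhibition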
Target sequence (P49798 whole entry, looked up): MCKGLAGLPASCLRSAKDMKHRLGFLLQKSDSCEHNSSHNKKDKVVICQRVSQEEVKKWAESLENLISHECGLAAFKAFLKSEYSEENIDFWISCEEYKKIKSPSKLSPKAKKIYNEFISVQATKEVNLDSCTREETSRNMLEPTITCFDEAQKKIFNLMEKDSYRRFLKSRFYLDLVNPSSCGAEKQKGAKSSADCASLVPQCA
MrgX1 PAM: allosterically activates human MrgX1 receptor signaling; Q96LB2; MrgX1-HEK293, Fluo-4 calcium flux, FDSS; stronger effect = higher value; B-score at 10 µM; 310,000 compounds, 0.63% hits; AID 588675;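 active = plate-corrected calcium response at least 3 library SD above typical, normal starting fluorescence, not activating the receptor alone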;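 also: compound read alongside a low EC10 to EC30 dose of BAM8-22 agonist; peak minus trough fluorescence over baseline measured at the second addition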
RGS4 activ val: RGS4 activation, validation assay. shares compounds with RGS4 act. HEK293 M3R/RGS4 inducible, carbachol calcium flux Fluo4. inhibition, % at 10 µM. 1,100 compounds, 89% hits;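 active = inhibition above 3 SD of the buffer control wells, cut at about 41% in these data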;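 also: signal is the integrated peak-minus-minimum Fluo4 fluorescence over baseline ratio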
M3R Ca counter: RGS4 activator counter-screen hit in non-induced cells | shares compounds with RGS4 act | 1,100 compounds, 82% hits | HEK293 M3R non-induced RGS4, Fluo4 calcium flux; after carbachol challenge at its EC90 | inhibition, % at 10 µM | AID 602283;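 active = inhibition exceeding 3 SD of buffer-only control wells, cut at about 26% in these data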;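 also: percent drop in integrated peak-minus-baseline over baseline Fluo4 ratio after carbachol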
Each line names hits and unclear results; the compound was inactive in the other large screens (follow-up assays come after a bar, where shown).

Cc1ccc(NC(=O)c2cnc(N3CCN(c4ccccn4)CC3)c3ccccc23)c(Br)c1	RGS4 act -11 | RGS4 activ val 91 | M3R Ca counter 76
O=C(CSc1nc(-c2ccccc2Cl)ns1)c1ccc(Cl)cc1	RGS4 act -8.2 | RGS4 activ val 77 | M3R Ca counter 41
COc1ccc(N2C(=O)CSC23C(=O)N2CCCc4cccc3c42)cc1 (stereo not drawn)	RGS4 act -8.3 | RGS4 activ val 92 | M3R Ca counter 89
CC(C)CC(c1nnnn1Cc1cccs1)N1CCN(c2nc3ccccc3s2)CC1 (stereo not drawn)	RGS4 act -12 | RGS4 activ val 92 | M3R Ca counter 71
O=C(CC1CS(=O)(=O)CC1CC(=O)Nc1ccc2c(c1)OCCO2)Nc1ccc2c(c1)OCCO2 (stereo not drawn)	none
CC(O)(C#CCN1CCCCCC1)c1ccccc1 (stereo not drawn)	RGS4 act -9.8 | RGS4 activ val 66 | M3R Ca counter 84
COc1ccc(-n2c(=S)[nH]c3cc(C(=O)NCCCN4CCOCC4)ccc3c2=O)cc1OC	none
CCOC(=O)N1CCC(N2CCCC(C(=O)c3cc(C)c(OC)c(C)c3)C2)CC1 (stereo not drawn)	RGS4 act -8.1 | RGS4 activ val 79 | M3R Ca counter 35
Cc1cccc(-c2n[nH]c(=S)n2Cc2ccccc2)c1	RGS4 act -8 | RGS4 activ val inactive | M3R Ca counter inactive
Nc1ncnc2c1ncn2C1O[C@H](CO)[C@@H](O)[C@@H]1O (stereo partly drawn)	none (no result: RGS4 act, RGS4 block)
O=C(N=Nc1c(O)[nH]c2ccc(Cl)cc12)c1cc(-c2cccs2)nc2ccccc12	none
O=C(NCCO)C(=O)NCC1OCCCN1S(=O)(=O)c1ccc2c(c1)OCCO2 (stereo not drawn)	none
O=C(c1cccc(COc2ccc(Cl)cc2Cl)c1)N1CCN(c2ccccn2)CC1	RGS4 act -7.9 | RGS4 activ val 94 | M3R Ca counter 80
COc1cc(/C=C2/C(=N)N3N=C(C)SC3=NC2=O)ccc1OS(=O)(=O)c1ccc(C)cc1	none
COc1ccccc1CNC(=O)Cn1cccc1C(=O)c1ccccc1C	none
Cc1cc(/C=C(/C#N)c2nc3ccccc3[nH]2)c(C)n1-c1cc(C(=O)O)cc(C(=O)O)c1	RGS4 act -7.9 (no result: MrgX1 agonist, MrgX1 antag, MrgX1 PAM) | RGS4 activ val 52 | M3R Ca counter 44
O=C(NC(=S)NCc1ccccc1)c1cccs1	none
Cc1ccc2c(c1)c1c(n2C)C(C(N)=O)CCC1 (stereo not drawn)	none
COc1ccc(S(=O)(=O)NCCCN2CCCC2=O)cc1OC	none
CCCCOc1ccc(S(=O)(=O)n2c(C)nc3ccccc32)cc1	RGS4 act -8.3 | RGS4 activ val 93 | M3R Ca counter 96
CCOC(=O)c1sc(NC(=O)CSc2nnc(-c3ccco3)n2CC)c(C(=O)OCC)c1C	RGS4 act -18 | RGS4 activ val 92 | M3R Ca counter 91
COC(=O)c1c(NC(=O)COC(=O)c2ccc(Cl)cc2[N+](=O)[O-])sc2c1CCCCC2	none
Cc1cc(C)c2c(CN3CCN(Cc4ccc5c(c4)OCO5)CC3)cc(=O)oc2c1C	RGS4 act -7.7 | RGS4 activ val 76 | M3R Ca counter 28
COc1cc(CNCc2cccs2)ccc1OCC(=O)NC(C)(C)C	RGS4 act -8 | RGS4 activ val 46 | M3R Ca counter 84
CC1CN(CCn2cnc3c(N)ncnc32)CC(C)O1 (stereo not drawn)	none
CSc1sc(-c2n[nH]c(=S)n2C)c2c1C=CCC2	none
COC(=O)/C=c1\[nH]c2nnc(C)n2c1=O	none
CCOC(=O)COc1nc2c(c(-c3ccco3)c1C#N)CCc1ccccc1-2	RGS4 act -7.8 | RGS4 activ val 82 | M3R Ca counter 37
CSc1cccc(NS(=O)(=O)c2cc(Br)cnc2N)c1	RGS4 act -7.7 | RGS4 activ val 92 | M3R Ca counter 98
COc1ccc2c(c1)C=C([C@@H]1C[C@H]3CN(c4ccccc4)C(=O)[C@]34CCCN14)CO2	RGS4 act -10 | RGS4 activ val 70 | M3R Ca counter 84
COc1ccc(OS(=O)(=O)c2c(C)noc2C)cc1	RGS4 act -9.3 | RGS4 activ val 84 | M3R Ca counter 41
Cc1ccc(C(=O)NCCCN2CCOCC2)c(Cl)c1	none
COC(=O)c1ccc(C)c(-n2c(=O)n(Cc3ccccc3)c(=O)c3[nH]cnc32)c1	none
CN1/C(=C\C(=O)Nc2ccc(F)cc2)C(C)(C)c2ccccc21	RGS4 act -8.8 | RGS4 activ val 50 | M3R Ca counter 26
CC(C)=CCc1c(O)cc(O)c2c1OC(c1ccc(O)cc1)CC2=O (stereo not drawn)	RGS4 act -9.9 | RGS4 activ val 90 | M3R Ca counter 86
Cc1c(C(=O)OC(C)CCN(C)C)oc2ccccc12 (stereo not drawn)	RGS4 act -11 | RGS4 activ val 93 | M3R Ca counter 82
CC(C)(C)CC(=O)Nc1ccc(-c2nnc3n2CCCCC3)cc1	none
Cc1cccc(NC(=O)CSc2nnc(C)c(C)n2)c1	none
CCCc1ccc2oc(C(=O)N(C)CCn3ccnc3C)c(C)c2c1	none
Cc1nc(-c2ccc(S(=O)(=O)Oc3ccc(Cl)cc3Cl)s2)cs1	RGS4 act -8.4 | RGS4 activ val 89 | M3R Ca counter 71
CC(=O)c1c(C)[nH]c(C(=O)OCCOc2ccccc2)c1C	none
CC1=CC(C)(C)N(C(=O)CNC2CCCCC2)c2cc(C)ccc21	RGS4 act -8.5 | RGS4 activ val 94 | M3R Ca counter 97
COc1ccc(N(C)S(=O)(=O)c2c(C)[nH]c(=O)[nH]c2=O)cc1	RGS4 act -8.1 | RGS4 activ val inactive | M3R Ca counter inactive
CC(=O)NCCC(=O)Nc1cc(S(=O)(=O)N2CCOCC2)ccc1Oc1ccccc1	none
CCC[C@H]1COCCS(=O)(=O)N1Cc1ccc(Br)cc1	none
CC(=O)N1CCOc2ccc(S(=O)(=O)NCC3CCC(C(=O)Nc4ccc(C)cn4)CC3)cc21 (stereo not drawn)	none
CCOC(=O)N1CCC(NC(=O)C2=CCN(S(=O)(=O)c3ccc(OC)cc3)CC2)CC1	none
